According to ChEMBL document CHEMBL4033782, “Structural Modification of Natural Product Tanshinone I Leading to Discovery of Novel Nitrogen-Enriched Derivatives with Enhanced Anticancer Profile and Improved Drug-like Properties” (J Med Chem, 2018):
Converted amounts (≈) assume the structure as drawn. The source made the active and inactive calls. No cut-off for these calls is given here.

Tests used:
KB = test: Antiproliferative activity against human KB cells after 72 hrs by sulforhodamine B assay; type: functional, cell-based
In short: (§1)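 Cells grown in ATCC-specified medium with 10% heat-inactivated FBS, penicillin/streptomycin and 10 mM Hepes, at 37 °C under 5% CO2. Seeded, cultured overnight, then exposed to gradient concentrations for 72 h. Growth read by SRB staining; inhibition % = [1−(A450 treated/A450 control)]×100. IC50 obtained by the Logit method from independent experiments.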

[1] = Antiproliferative activity against human KB/VCR cells after 72 hrs by sulforhodamine B assay; type: functional, cell-based; in short: as §1
HCT-116 [2] = test: Induction of apoptosis in human HCT116 cells after 48 hrs by Annexin V-FITC/propidium iodide staining-based FACS analysis; type: functional, cell-based
HCT-116 [3] = test: Induction of apoptosis in human HCT116 cells assessed as cleavage of PARP after 48 hrs by Western blot analysis; type: functional, cell-based
In short: (§2)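 HCT116 cells, with or without a 1 h pretreatment with 20 μM Z-VAD-FMK, exposed for 48 h. Lysed on ice in Hepes/NaCl/Triton X-100 buffer with protease/phosphatase inhibitors and clarified at 12,000×g. Equal protein run by SDS-PAGE, blotted to nitrocellulose, probed overnight at 4 °C for PARP, caspase 3, caspase 7 and β-actin. HRP secondaries, ECL detection.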

HCT-116 [4] = test: Induction of apoptosis in human HCT116 cells assessed as activation of caspase 3/7 after 48 hrs by Western blot analysis; type: functional, cell-based; in short: as §2
HCT-116 [5] = test: Induction of apoptosis in human HCT116 cells pretreated with Z-VAD-FMK pan-caspase inhibitor for 1 hr assessed as cleavage of PARP at 0.5 to 2 uM after 48 hrs by Western blot analysis; type: functional, cell-based; in short: as §2
HCT-116 [6] = test: Induction of apoptosis in human HCT116 cells pretreated with Z-VAD-FMK pan-caspase inhibitor for 1 hr assessed as activation of caspase 3/7 at 0.5 to 2 uM after 48 hrs by Western blot analysis; type: functional, cell-based; in short: as §2
HCT-116 [7] = test: Antitumor activity against human HCT116 cells xenografted in BALB/C nude mouse assessed as tumor growth inhibition at 10 mg/kg, iv once daily for 14 days starting on day 14 post tumor implantation measured on day 32; type: functional, organism-based
In short: (§3)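 BALB/c nude male mice (18–20 g) implanted subcutaneously in the right axilla with HCT116 cells. Dosing began once tumors exceeded 100 mm³ (day 14). Test agent given 10 mg/kg i.v. or 30 mg/kg i.p. daily for 14 days; 5-FU 15 mg/kg as reference. Vehicle 1% DMSO in sterile saline; 6 mice per treated group, 10 per control. Relative tumor volume and body weight tracked.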

HCT-116 [8] = test: Antitumor activity against human HCT116 cells xenografted in BALB/C nude mouse assessed as tumor growth inhibition at 30 mg/kg, ip once daily for 14 days starting on day 14 post tumor implantation measured on day 32; type: functional, organism-based; in short: as §3
HCT-116 [9] = test: Induction of apoptosis in human HCT116 cells assessed as activation of caspase 3/7 at 1.0 to 4.0 uM after 24 hrs by Caspase-Glo 3/7 assay
HCT-116 [10] = test: Induction of apoptosis in human HCT116 cells pretreated with Z-VAD-FMK pan-caspase inhibitor for 1 hr assessed as activation of caspase 3/7 at 1.0 to 4.0 uM after 24 hrs by Caspase-Glo 3/7 assay
[11] = Aqueous solubility of the compound in pH 7.5 Tris buffer after 24 hrs by HPLC method; type: physicochemical
[12] = Half life in human liver microsomes at 0.1 uM up to 60 mins by LC-MS/MS analysis; type: ADME, microsome
In short: (§4)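 Compound at 0.1 μM final (0.01% DMSO, 0.005% BSA) incubated at 37 °C with human, rat or mouse liver microsomes (0.33 mg/mL protein) in 0.1 M Tris/HCl pH 7.4, with 5 mM MgCl2 and 1 mM NADPH. Samples taken at 0, 7, 17, 30 and 60 min, quenched by methanol precipitation, centrifuged, and parent measured by LC-MS/MS. T1/2 and Clint derived.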

[13] = Half life in rat liver microsomes at 0.1 uM up to 60 mins by LC-MS/MS analysis; type: ADME, microsome; in short: as §4
[14] = Half life in mouse liver microsomes at 0.1 uM up to 60 mins by LC-MS/MS analysis; type: ADME, microsome; conditions: liver microsomes; in short: as §4
Liver [15] = test: Intrinsic clearance in human liver microsomes assessed as per mg protein up to 60 mins by LC-MS/MS analysis; type: ADME, microsome; conditions: 1 h; in short: as §4
Liver [16] = test: Intrinsic clearance in rat liver microsomes assessed per mg protein up to 60 mins by LC-MS/MS analysis; type: ADME, microsome; conditions: 1 h
In short: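 Liver microsomes (0.33 mg/mL protein) in 0.1 M Tris/HCl pH 7.4 with 5 mM MgCl2, 1 mM NADPH, compound at 0.1 μM final (0.01% DMSO, 0.005% BSA), 37 °C; samples at 0, 7, 17, 30, 60 min quenched in methanol, centrifuged, LC-MS/MS; T1/2 and Clint per g protein derived.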

Liver [17] = test: Intrinsic clearance in mouse liver microsomes assessed per mg protein up to 60 mins by LC-MS/MS analysis; type: ADME, microsome; conditions: 1 h; in short: as §4

IC50 (KB)	SMILES	IC50 [1]	also measured
1640 nM	Cc1cccc2c3c(ccc12)-c1occ(CN(CCO)CCO)c1C(=O)C3=O	1430 nM	–
3220 nM	Cc1cccc2c3c(ccc12)-c1occ(CO)c1C(=O)C3=O	2950 nM	–
1540 nM	Cc1cccc2c3c(ccc12)-c1occ(CN2CCC(O)CC2)c1C(=O)C3=O	1110 nM	–
2190 nM	COC1C2=C(OC1(C)C)c1ccc3c(C)cccc3c1C(=O)C2=O (stereo not drawn)	2020 nM	–
13800 nM	Cc1cc2c(o1)-c1c(c3ccccc3c(=O)n1CCCCCN(C)C)C(=O)C2=O	5170 nM	–
> 20000 nM	Cc1cccc2c3c(ccc12)-c1occ(CN2CCOCC2)c1C(=O)C3=O	> 20000 nM	–
> 20000 nM	Cc1cc2c(o1)-c1c(c3ccccc3c(=O)n1CCO)C(=O)C2=O	> 20000 nM	–
10400 nM	Cc1cc2c(o1)-c1c(c3ccccc3c(=O)n1CCCN1CCN(C)CC1)C(=O)C2=O	3520 nM	–
> 20000 nM	Cc1cc2c(o1)-c1nc(OCCCCN(C)C)c3ccccc3c1C(=O)C2=O	> 20000 nM	–
3800 nM	Cc1cccc2c3c(ccc12)-c1occ(CN2CCC(N(C)C)CC2)c1C(=O)C3=O	3820 nM	–
8120 nM	CON(C)Cc1coc2c1C(=O)C(=O)c1c-2ccc2c(C)cccc12	5710 nM	–
340 nM	Cc1cc2c(o1)-c1c(c3ccccc3c(=O)n1CCCN1CCC(N3CCOCC3)CC1)C(=O)C2=O	1720 nM	–
4970 nM	Cc1cccc2c3c(ccc12)-c1occ(CN2CCO[C@H](CO)C2)c1C(=O)C3=O	2410 nM	–
–	CCN(CC)CCCn1c2c(c3ccccc3c1=O)C(=O)C(=O)c1cc(C)oc1-2	–	Activity (HCT-116 [2]): Dose-dependent effect; Activity (HCT-116 [3]): Dose-dependent effect; Activity (HCT-116 [4]): Dose-dependent effect; Activity (HCT-116 [5]): inactive; Activity (HCT-116 [6]): inactive; TGI (HCT-116 [7]): Active; TGI (HCT-116 [8]): Active; Activity (HCT-116 [9]): Active; Activity (HCT-116 [10]): inactive
4050 nM	Cc1cc2c(o1)-c1c(c3ccccc3c(=O)n1CCCCN(C)C)C(=O)C2=O	2470 nM	–
1120 nM	Cc1cc2c(o1)-c1c(c3ccccc3c(=O)n1CCCN1CCCCC1)C(=O)C2=O	1530 nM	–
5220 nM	Cc1cccc2c3c(ccc12)-c1occ(CN2CCN(C)CC2)c1C(=O)C3=O	13100 nM	–
2300 nM	Cc1cc2c(o1)-c1c(c3ccccc3c(=O)n1CCCN1CCOCC1)C(=O)C2=O	1560 nM	–
1630 nM	Cc1cccc2c3c(ccc12)C1=C(C(=O)C3=O)C(O)C(C)(C)O1 (stereo not drawn)	1240 nM	solubility at 24 h [11]: 90 µg/mL (≈ 292 µM); half-life at 0.1 µM [12]: 57.1 min; half-life at 0.1 µM [13]: 20.2 min; half-life at 0.1 µM [14]: 25.3 min; intrinsic clearance (Liver [15]): 36.8 mL/min/g; intrinsic clearance (Liver [16]): 104 mL/min/g; intrinsic clearance (Liver [17]): 83.1 mL/min/g
3400 nM	Cc1cc2c(o1)-c1c(c3ccccc3c(=O)n1CCCN1CCCC1)C(=O)C2=O	2640 nM	–

IC50 (KB)	SMILES	IC50 [1]	also measured
1270 nM	Cc1cccc2c3c(ccc12)-c1occ(CN2CCC(CO)C2)c1C(=O)C3=O (stereo not drawn)	910 nM	–
3780 nM	Cc1cc2c(o1)-c1nc(OCCOCCN(C)C)c3ccccc3c1C(=O)C2=O	1650 nM	–
9710 nM	Cc1cccc2c3c(ccc12)-c1occ(CN2CCC(=O)CC2)c1C(=O)C3=O	4740 nM	–
1500 nM	Cc1cccc2c3c(ccc12)-c1occ(CN(C)CCO)c1C(=O)C3=O	1020 nM	–
2620 nM	Cc1cccc2c3c(ccc12)C1=C(CC(C)(C)O1)C(=O)C3=O	2370 nM	–
> 20000 nM	Cc1cccc2c3c(ccc12)C1=C(C(=O)C3=O)C(Nc2ccc(F)c([N+](=O)[O-])c2)C(C)(C)O1 (stereo not drawn)	> 20000 nM	–
–	CCN(CC)CCCn1c2c(c3ccccc3c1=O)C(=O)C(=O)c1cc(C)oc1-2.Cl	–	solubility at 24 h [11]: > 80000 µg/mL
> 20000 nM	Cc1cc2c(o1)-c1nc(OCCO)c3ccccc3c1C(=O)C2=O	> 20000 nM	–
–	Cc1cccc2c3c(ccc12)-c1occ(CN(C)C)c1C(=O)C3=O.Cl	–	solubility at 24 h [11]: 8030 µg/mL
> 20000 nM	COc1ccc(OC)c(NC2C3=C(OC2(C)C)c2ccc4c(C)cccc4c2C(=O)C3=O)c1 (stereo not drawn)	> 20000 nM	–
2680 nM	Cc1cccc2c3c(ccc12)-c1occ(CN2CCN(CCO)CC2)c1C(=O)C3=O	4410 nM	–
870 nM	Cc1cc2c(o1)-c1c(c3ccccc3c(=O)n1CCCN1CCC(CCO)CC1)C(=O)C2=O	1490 nM	–
0.72 nM	CC[C@]1(O)C[C@H]2CN(CCc3c([nH]c4ccccc34)[C@@](C(=O)OC)(c3cc4c(cc3OC)N(C=O)[C@H]3[C@@](O)(C(=O)OC)[C@H](OC(C)=O)[C@]5(CC)C=CCN6CC[C@]43[C@@H]65)C2)C1 [VINCRISTINE]	358 nM	–
1590 nM	Cc1cccc2c3c(ccc12)-c1occ(CN2CCCC2)c1C(=O)C3=O	1790 nM	–
2610 nM	Cc1cccc2c3c(ccc12)-c1occ(CN2CC[C@H](N(C)C)C2)c1C(=O)C3=O	1700 nM	–
1110 nM	Cc1cccc2c3c(ccc12)-c1occ(CN(C)C)c1C(=O)C3=O	510 nM	half-life at 0.1 µM [12]: 501 min; half-life at 0.1 µM [13]: 22.7 min; half-life at 0.1 µM [14]: 40.7 min; intrinsic clearance (Liver [15]): 4.19 mL/min/g; intrinsic clearance (Liver [16]): 92.7 mL/min/g; intrinsic clearance (Liver [17]): 51.6 mL/min/g
710 nM	Cc1cc2c(o1)-c1c(c3ccccc3c(=O)n1CCCN(C)C)C(=O)C2=O	920 nM	–
15300 nM	Cc1cc2c(o1)-c1nc(OCCCCCN(C)C)c3ccccc3c1C(=O)C2=O	1990 nM	–
17200 nM	Cc1cc2c(o1)-c1c(c3ccccc3c(=O)n1CCCn1ccnc1)C(=O)C2=O	10100 nM	–

SMILES	IC50 (KB)	IC50 [1]	also measured
Cc1cccc2c3c(ccc12)-c1occ(CN(CCCl)CCCl)c1C(=O)C3=O	9430 nM	10900 nM	–
